Only some compounds are listed: those with a hit (about 1.3% of all), similar ones and a draw of the others.
EphB4 ephrin blk: blocks human EphB4 binding to ephrin-B2; P54760; EphB4 LBD / TNYL-RAW-Alexa532 peptide, fluorescence polarization; inhibition, % at 7 µM; 0.15% of 97,000 active; AID 720;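 active means inhibition above the screen-wide mean inhibition plus 3 SD, cut at about 15% in these data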;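 further: 0% = DMSO wells and 100% = excess unlabeled TNYL-RAW peptide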
CD11b adhes enh: enhancers of human CD11b/CD18 binding to fibrinogen; P05107+P11215; K562 CD11b/CD18 adhesion to fibrinogen, ATPlite luminescence; activation, % at 10 µM; 0.07% of 93,000 active;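 active means 10 µM primary screen giving 50% or more activity, confirmed by 40% or more on retest at that dose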
CD11b adhes inh: blocks human CD11b/CD18 adhesion to fibrinogen. P05107+P11215. K562 CD11b/CD18 adhesion to fibrinogen, ATPlite luminescence; Mn2+ added to activate the integrin. inhibition, % at 10 µM. 0.54% of 93,000 active. AID 1497;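 active means primary inhibition of 50% or more at 10 µM, then 40% or more on retest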
Rev-RRE block: HIV Rev-RRE protein-RNA interaction inhibition. P05866. Rev peptide-RRE RNA binding, FRET. inhibition, % at 8 µM. 0.79% of 97,000 active. AID 704;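 active means inhibition above the screen-wide mean plus 3 SD, cut at about 35% in these data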;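 further: 0% = median DMSO wells and 100% = median Neomycin B control wells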
Target sequence (P05866 whole entry, looked up): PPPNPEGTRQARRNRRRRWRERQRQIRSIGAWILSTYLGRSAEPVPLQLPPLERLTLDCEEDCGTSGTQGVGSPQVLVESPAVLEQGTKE
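Test system: labelled RRE RNA duplex and labelled Rev peptide. Times: 5 min compound–RNA preincubation, then 15 min with peptide, 25 °C. Doses: single-dose 8 µM. Measured by: FRET, excitation 480 nm, emission 540 nm donor and 671 nm acceptor. Measure: % inhibition of FRET ratio versus controls.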
Smad3 inh: blocks human Smad3 binding to FoxH1 peptide; P84022; TR-FRET Smad3/Dy647-FoxH1 peptide binding, europium anti-His; inhibition, % at 25 µM; 0.29% of 88,000 active; AID 630;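 active means compounds that reduce the energy-transfer binding signal between the protein and its labelled peptide by more than half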;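 further: 0% = Smad3 plus labelled peptide maximal FRET and 100% = peptide-only background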
Target sequence (P84022 whole entry, looked up): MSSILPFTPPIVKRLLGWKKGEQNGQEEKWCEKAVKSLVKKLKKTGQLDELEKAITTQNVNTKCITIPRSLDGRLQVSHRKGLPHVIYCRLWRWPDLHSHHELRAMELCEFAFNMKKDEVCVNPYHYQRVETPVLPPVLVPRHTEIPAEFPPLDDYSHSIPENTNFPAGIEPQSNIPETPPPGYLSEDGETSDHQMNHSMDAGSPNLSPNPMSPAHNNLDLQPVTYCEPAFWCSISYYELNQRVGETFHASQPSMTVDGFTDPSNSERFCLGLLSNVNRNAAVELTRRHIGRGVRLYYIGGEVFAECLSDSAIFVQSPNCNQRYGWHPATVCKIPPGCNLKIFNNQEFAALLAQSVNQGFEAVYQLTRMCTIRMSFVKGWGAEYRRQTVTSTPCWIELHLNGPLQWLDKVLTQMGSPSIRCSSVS
Phagocytosis inh: macrophage phagocytosis inhibition | J774A.1 macrophage IgG-bead phagocytosis, imaging | 0.07% of 110,000 active | AID 1029 | inhibition, % at 5 µM;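 active means inhibition above the mean of the plate negative controls plus 5 SD, cut at about 13% in these data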;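 further: phagocytic index as fraction of beads internalized from green versus red external bead signal; plate controls were DMSO negative control for no effect and cytochalasin-D positive control for full effect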
The depositor's hits bear a star; . = no result shown; [ ] = another dose, or the depositor's remark.

SMILES	EphB4 ephrin blk	CD11b adhes enh	CD11b adhes inh	Rev-RRE block	Smad3 inh	Phagocytosis inh
CCOC(=O)Cc1nnc2c(Nc3ccccc3F)nc3nonc3n12	-4	-11	99*	3	-6	-2
COc1ccc2cc1Oc1ccc(cc1)C[C@H]1c3c(cc(OC)c4c3Oc3cc5c(cc3O4)CCN[C@H]5C2)CCN1C	.	.	.	.	-2	.
Cn1c(SCc2nc(-c3ccccc3)no2)nnc1-c1ccco1	-5	.	.	-3	11	.
CCCCc1ccc(/C=C2\C(=O)ON=C2c2ccccc2)s1	.	.	.	.	.	39*[artifact]
O=S(=O)(O)c1cc(O)c2c(N=Cc3ccccc3O)cc(S(=O)(=O)O)cc2c1	.	.	.	.	-2	.
CCOC(=O)C1=C(CSc2nc3c(cc2C#N)CN(C)CC3)OC(N)=C(C#N)C1c1ccc(F)cc1 (centres undefined)	1	0	44	57*	13	-1
CC(C)CN1C(=O)c2ccc(C(=O)Nc3ccncc3)cc2C1=O	.	-3	82*	.	0	-1
Cc1ccccc1-n1c(SCC(=O)c2cc(C)n(C)c2C)nnc1-c1cccnc1	-3	-2	4	-6	-12	-1
Cc1nnc(-c2ccccc2)c(=O)n1/N=C/c1c(O)ccc2ccccc12	7	-2	-6	130*[fluorescence artefact?]	.	.
CC(C)(C)c1cc(C(c2cccnc2)N2CCN(CCO)CC2)cc(C(C)(C)C)c1O (centres undefined)	10	-6	52*	11	2	0
C=CCN1C=CC(=C/C=C(/C#N)C(=O)OCC)C=C1	0	.	.	138*[fluorescence artefact?]	-1	.
COc1cc(/C=C2\SC(c3ccc(C)cc3)=NC2=O)cc(OC)c1O	-2	10	-6	50*[fluorescence artefact?]	.	0
Cc1ccc(CN=Cc2[nH]c3ccc(Br)c(Cl)c3c2O)cc1	-1	14	0	116*[fluorescence artefact?]	7	0
CCOc1ccc(C2C=C(c3ccc(F)cc3)Nc3ncnn32)cc1 (centres undefined)	0	6	-20	57*	11	-1
N#C/C(=C\N1CCN(Cc2ccc3c(c2)OCO3)CC1)c1nc2ccccc2s1	9	1	51	65*	4	-1
COc1ccc2c(c1)c1c(C)c3cnccc3c(C)c1n2CCCN	.	.	.	.	87*	.
CCN(CC)c1ccc2cc(-c3nnc(-c4ccncc4)o3)c(=O)oc2c1	5	-2	-12	143*[fluorescence artefact?]	.	.
NC(=S)Nc1cc2ccccc2c2ccccc12	-4	.	.	4	.	.
NC(=O)c1ccsc1NC(=O)COC(=O)Cc1cccc2ccccc12	-1	-8	84*	15	-3	-1
COc1cc(-c2nnc3sc(-c4ccccn4)nn23)cc(OC)c1OC	.	.	.	.	-8	.
S=C(NNc1ccc2ccccc2c1)NC1CCCCC1	.	4	-1	.	.	-9
CCOc1ccc(Br)cc1C1C(C(=O)OC)=C(N)Oc2cc(N(C)C)ccc21 (centres undefined)	0	-4	9	38*	12	0
O=C1C(=O)c2ccccc2C(O)=C1Cc1ccccc1	.	.	.	.	3	.
O=C1C(=O)c2ccc(-c3ccccc3)cc2-c2ccccc21	2	.	.	7	66*[fluorescence artefact?]	.
Nc1ccc(N(S(=O)(=O)c2ccccc2)S(=O)(=O)c2ccccc2)c(Cl)c1	.	.	.	.	87*	.
SMILES	EphB4 ephrin blk	CD11b adhes enh	CD11b adhes inh	Rev-RRE block	Smad3 inh	Phagocytosis inh
COc1cc(/C=N/c2oc(-c3ccccc3)cc2C#N)ccc1O	4	-3	18	40*	.	0
CC1CC(C)CN(CCCNC(=O)CNC(=O)Cn2ccc3ccccc3c2=O)C1 (centres undefined)	.	.	.	.	3	.
CCOC(=O)c1cnc(Nc2nc3ccccc3o2)nc1CN1CCN(C)CC1	16*	.	.	20	.	.
CCOC(=O)/C(C#N)=C\N(C)C	-2	.	.	-1	.	.
CCCCn1c(NC(C)=O)c(C#N)c2nc3ccccc3nc21	1	-8	2	11	4	2
CSc1ccc(C2C(C#N)=C(N)Oc3c2ccc(=O)c2c(C)oc(C)c32)cc1 (centres undefined)	-10	51	-10	43*	8	-1
COc1ccc(Br)cc1/C(C)=N/NC1=NCCN1	-3	-6	74*	-12	4	3
Cc1ccc(-n2nc3cc(C)c(N)cc3n2)cc1	4	-7	48	-1	35	0
COC(=O)CSC1=NS(=O)(=O)c2ccccc21	-1	-8	69	4	4	1
N#Cc1c(-c2ccccc2)nc(-c2ccccc2)[nH]c1=O	-8	-4	52*	2	.	3
Cc1ccnc(SCCn2c(N3CCCCC3)nc3c2c(=O)n(C)c(=O)n3C)n1	20*	0	-2	6	3	1
Fc1cccc(Cl)c1/C=N/N=C1c2ccccc2-c2ccccc21	.	.	.	.	59*	.
CC(C)CN(CC#N)CC(C)C	.	.	.	.	15	.
CN(Cc1cc([N+](=O)[O-])c2cccnc2c1O)C1CCCCC1	.	.	.	.	.	-4
COc1ccc(S(=O)(=O)N=C2C=C(C)C(=O)C(C)=C2)cc1	-15	10	89*	7	.	3
COc1cccc(C2=CC(c3ccccc3)n3ncnc3N2)c1 (centres undefined)	-1	.	.	42*	.	.
Cc1ccc(CN2CCN(/N=C/c3cc(Br)cc(Br)c3O)CC2)cc1	.	.	.	.	.	-4
Cc1ccc(S(=O)(=O)CC2CSc3nc4ccccc4n32)cc1 (centres undefined)	-5	-12	93*	-3	.	0
Cc1c(C(=O)O)nc(/C=C/C(=O)O)[nH]c1=O	.	.	.	.	4	.
O=C(OC1CCCCC1)c1ccc2c(c1)C1C=CCC1C(C(=O)O)N2 (centres undefined)	.	150*	-59	.	.	-1
COc1ccc(C2C=C(c3ccccc3)Nc3nnnn32)cc1 (centres undefined)	-5	-3	-12	14	-11	0
CCN(CC)c1ccc(/C=C(/C#N)c2nc3ccc(C)cc3[nH]2)c(OC(C)C)c1	-1	.	.	138*[fluorescence artefact?]	.	.
C[C@H]1C[C@@H]2[C@@H]3CCC4=CC(=O)C=C[C@@]4(C)[C@@]3(Cl)[C@H](Cl)C[C@@]2(C)[C@]1(O)C(=O)COP(=O)(O)O	.	.	.	.	0	.
O=[N+]([O-])c1ccc(N2N=C(c3ccco3)CC2c2ccccc2)cc1 (centres undefined)	-3	14	13	76*[fluorescence artefact?]	.	-6
CCOC(=O)c1c(NC(=S)NC(=O)c2ccc(Cn3cc(Cl)cn3)o2)sc2c1CCCCC2	-4	69*	4	1	.	5
CC(=O)c1c(N2CCN(Cc3ccccc3)CC2)nc(=S)n(Cc2ccccc2)c1C	.	.	.	.	.	-5
COC(=O)C(Cc1ccccc1)NC(=O)CSc1nc(C)cc(=O)[nH]1 (centres undefined)	11	-1	-10	7	7	-1
COc1ccccc1OCC(=O)c1[nH]c(C)c(C(C)=O)c1C	1	.	.	6	12	.
C[C@H]1[C@H](O)[C@@H](C)C=CC=CC=CC=CC=CC=CC=C[C@H](O[C@H]2O[C@@H](C)[C@H](O)[C@@H](N)[C@@H]2O)C[C@@H]2O[C@@](O)(C[C@@H](O)C[C@@H](O)[C@@H](O)CC[C@@H](O)C[C@@H](O)CC(=O)O[C@H]1C)C[C@H](O)[C@H]2C(=O)O	.	.	.	.	17	.
